Data taken from ChEMBL document CHEMBL1159017, “Akuammine and dihydroakuammine, two indolomonoterpene alkaloids displaying affinity for opioid receptors” (J Nat Prod, 1992).

Legend:
[1] = molecular target: Delta-type opioid receptor (Rattus norvegicus, UniProt P33533); experiment: Displacement of [3H]pCl-DPDP from delta opioid receptor in rat central nervous system membrane; type: tissue-based
Outline: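 Rat CNS membranes incubated with 1 nM [3H]-pCl-DPDP-enkephalin for 270 min at 20°. Bound and free ligand separated by rapid filtration; radioactivity counted by beta scintillation. Nonspecific binding set with 10^-5 M unlabelled DPDP-enkephalin (specific >70%). IC50 (half-maximal displacement, molar) obtained from displacement curves.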

Mu-type opioid receptor = Mu-type opioid receptor (Rattus norvegicus, UniProt P33535); experiment: Displacement of [3H]DAMGO from mu opioid receptor in rat central nervous system membrane; type: tissue-based
Outline: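 Rat CNS membranes incubated with 1 nM [3H]-DAGO for 60 min at 20°. Bound and free radioligand separated by rapid filtration, then beta-scintillation counting. Specific binding defined with 10^-5 M unlabelled DAGO (>70%). IC50 (molar concentration giving half-maximal displacement) calculated from displacement curves.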

[2] = Displacement of [3H]U69593 from kappa opioid receptor in guinea pig cerebellum membrane; type: cell membranes, Cavia porcellus
Outline: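 Guinea pig cerebellum homogenate incubated with 1.5 nM [3H]-U 69593 for 60 min at 20°. Rapid filtration, then beta-scintillation counting. Specific binding defined with 10^-5 M U50488H (>70%). IC50, the molar concentration giving half-maximal displacement, derived from displacement curves.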

Sequence of Delta-type opioid receptor (P33533 whole entry): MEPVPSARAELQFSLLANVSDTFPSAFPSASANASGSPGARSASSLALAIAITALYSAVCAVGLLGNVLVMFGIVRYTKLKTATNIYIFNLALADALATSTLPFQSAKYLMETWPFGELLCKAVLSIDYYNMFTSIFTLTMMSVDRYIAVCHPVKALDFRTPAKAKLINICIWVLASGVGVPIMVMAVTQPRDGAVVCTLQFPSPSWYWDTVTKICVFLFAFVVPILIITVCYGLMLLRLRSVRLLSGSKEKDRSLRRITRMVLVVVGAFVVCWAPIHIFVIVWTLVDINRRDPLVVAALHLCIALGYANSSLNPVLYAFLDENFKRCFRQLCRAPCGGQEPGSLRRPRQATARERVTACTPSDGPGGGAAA
Sequence of Mu-type opioid receptor (P33535 whole entry): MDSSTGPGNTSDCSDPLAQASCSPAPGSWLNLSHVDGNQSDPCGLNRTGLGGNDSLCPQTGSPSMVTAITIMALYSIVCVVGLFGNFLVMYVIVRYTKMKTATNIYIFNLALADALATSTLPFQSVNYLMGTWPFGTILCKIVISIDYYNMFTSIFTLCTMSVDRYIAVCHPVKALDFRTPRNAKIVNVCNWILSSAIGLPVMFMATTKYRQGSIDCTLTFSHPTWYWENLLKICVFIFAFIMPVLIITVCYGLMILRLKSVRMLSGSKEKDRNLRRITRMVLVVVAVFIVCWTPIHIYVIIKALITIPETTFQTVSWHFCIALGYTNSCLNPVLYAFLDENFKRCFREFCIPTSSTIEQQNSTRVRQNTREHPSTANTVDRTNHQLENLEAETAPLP

Row | Compound | IC50 [1] | IC50 (Mu-type opioid receptor) | IC50 [2]
1 | CN1CC[C@@]2(C)c3cc(O)ccc3N(C)[C@@H]12 | 10 µM | 0.3 µM | 0.3 µM
2 | C/C=C1/CN2CC[C@@]34c5cc(O)ccc5N(C)[C@]35OC[C@@]4(C(=O)OC)[C@@H]1C[C@H]25 [AKUAMMINE] | 20 µM | – | 4 µM
3 | C/C=C1/CN2CC[C@@]34c5cc(O)ccc5N(C)[C@@]23CC[C@H]1[C@@]4(CO)C(=O)OC [DIHYDROAKUAMMINE] | > 100 µM | 6 µM | 20 µM
